Measurements from ChEMBL document CHEMBL4266038, “Total Synthesis of Xanthoangelol B and Its Various Fragments: Toward Inhibition of Virulence Factor Production of Staphylococcus aureus” (J Med Chem, 2018).
Activity calls are given as the source filed them. The rule behind the calls is not given here.

Experiments:
[1] = tested on: Staphylococcus aureus subsp. aureus USA300; experiment: Inhibition of Staphylococcus aureus USA300 GFP-fused SaeRS at 20 uM after 8 hrs by fluorescence-based assay
How it was run: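 Reporter strain S. aureus carrying a P_hlam-gfp fusion (kept on chloramphenicol 5 µg/ml) was grown in TSB to OD600 = 1 and diluted to 5x10^5 cells/ml with compound; DMSO served as blank. Cultures were shaken at 37 °C for 8 h, then GFP (ex 485/em 515 nm) and OD600 were read.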

[2] = molecular target: T1, Histidine protein kinase SaeS (Staphylococcus aureus (strain NCTC 8325)) (UniProt Q2G2U1); experiment: Inhibition of phosphotransfer reaction from recombinant Staphylococcus aureus phosphorylated His6-tagged SaeS kinase domain to Staphylococcus aureus SaeR expressed in Escherichia coli BL21(DE3) at 0.2 to 1 mM after 60 mins by coomassie-brilliant blue staining based SDS PAGE/autoradiographic analysis
T1 sequence (whole entry): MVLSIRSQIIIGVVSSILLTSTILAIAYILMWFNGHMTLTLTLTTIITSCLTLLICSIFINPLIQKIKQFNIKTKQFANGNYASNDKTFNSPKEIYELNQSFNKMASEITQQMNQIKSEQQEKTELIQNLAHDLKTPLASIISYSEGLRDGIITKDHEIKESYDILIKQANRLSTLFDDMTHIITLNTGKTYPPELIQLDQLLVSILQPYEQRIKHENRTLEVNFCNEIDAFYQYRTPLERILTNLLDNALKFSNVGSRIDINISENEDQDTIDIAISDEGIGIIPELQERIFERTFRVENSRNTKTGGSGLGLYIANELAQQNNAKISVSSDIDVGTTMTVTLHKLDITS

[3] = tested on: Staphylococcus aureus; experiment: Growth inhibition of Staphylococcus aureus USA300 up to 64 uM after 8 to 20 hrs; assay type: organism-based
How it was run: (§1)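 USA300 was grown in TSB at 37 °C with shaking at 250 rpm. Growth was followed in the presence of compound for 8 h and for 20 h, in triplicate.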

[4] = molecular target: T1, Histidine protein kinase SaeS (Staphylococcus aureus (strain NCTC 8325)); experiment: Binding affinity to Staphylococcus aureus SaeS kinase domain at 1 mM by 1D-NMR analysis
How it was run: (§2)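 Saturation transfer difference 1D NMR with ligand fixed at 1.0 mM, prepared from a stock in deuterated DMSO. Protein was either 30 µM minimal SaeS kinase domain fused to maltose binding protein (MBP-SaeS) or 0.1 mM minimal kinase domain, dialysed into NMR buffer beforehand.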

[5] = tested on: Staphylococcus aureus; experiment: Antivirulence activity in Staphylococcus aureus USA300-infected Galleria mellonella larvae model assessed as larvae survival at 4.3 mg/kg injected at 2 hrs post infection at every 12 hr interval for 72 hrs (reference value: 20%); assay type: functional
How it was run: (§3)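 G. mellonella larvae, 10 per group, were each injected with 20 µl of USA300 inoculum (5x10^6 cfu) into the lower left proleg and held at 37 °C in the dark without food. Treatment was given after infection and repeated every 12 h over 72 h, at doses up to 4.085 or 4.262 mg/kg body weight. Survival was scored daily along with activity, silk production and melanization.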

[6] = tested on: Staphylococcus aureus subsp. aureus USA300; experiment: Inhibition of Staphylococcus aureus USA300 SaeRS assessed as reduction in aureolysin gene expression at 10 uM after 6 hrs by qRT-PCR analysis
[7] = molecular target: T1, Histidine protein kinase SaeS (Staphylococcus aureus (strain NCTC 8325)); experiment: Binding affinity to Staphylococcus aureus MBP-fused SaeS by STD-NMR spectrophotometry; how it was run: as §2
[8] = tested on: Staphylococcus aureus; experiment: Antivirulence activity in Staphylococcus aureus USA300-infected Galleria mellonella larvae model injected at every 12 h interval for 72 hrs; assay type: functional, organism-based; how it was run: as §3
[9] = tested on: Staphylococcus aureus; experiment: Antibacterial activity against Staphylococcus aureus USA300 assessed as log reduction in bacterial burden after 72 hrs; assay type: functional, organism-based
How it was run: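 Galleria mellonella larvae (10 per group) injected in the lower left proleg with 5x10^6 cfu USA300 in 20 µl, held at 37 °C in the dark; treatment began 2 h post infection and was re-injected every 12 h for 72 h. Haemolymph was plated on blood agar to count S. aureus burden at 72 h.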

[10] = tested on: HeLa; experiment: Cytotoxicity against human HeLa cells assessed as reduction in cell viability at 8 uM after 72 hrs by fluorescein diacetate/propidium iodide double staining based confocal microscopy
[11] = tested on: HeLa; experiment: Cytotoxicity against human HeLa cells assessed as reduction in cell viability at >IC50 concentration after 72 hrs by fluorescein diacetate/propidium iodide double staining based confocal microscopy
[12] = tested on: Staphylococcus aureus subsp. aureus USA300; experiment: Inhibition of Staphylococcus aureus USA300 SaeRS assessed as reduction in staphylokinase gene expression at 10 uM after 6 hrs by qRT-PCR analysis
How it was run: (§4)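 S. aureus cultures were treated with compound for 6 h. Total RNA was stabilised and purified with enzymatic disruption, then reverse-transcribed with random hexamers. qRT-PCR used an intercalating dye, with transcripts normalised to 16S rRNA, in triplicate.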

[13] = molecular target: T1, Histidine protein kinase SaeS (Staphylococcus aureus (strain NCTC 8325)); experiment: Binding affinity to Staphylococcus aureus SaeS assessed as T2-rerelaxation time of compound peak at 1 mM by 1D CPMG method
How it was run: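 Transverse-relaxation-filtered 1D NMR using a CPMG pulse train. Ligand fixed at 1.0 mM, from a stock in deuterated DMSO; minimal SaeS kinase domain at 0.1 mM, dialysed into NMR buffer.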

[14] = tested on: Staphylococcus aureus subsp. aureus USA300; experiment: Inhibition of Staphylococcus aureus USA300 SaeRS assessed as reduction in alpha-hemolysin gene expression at 10 uM after 6 hrs by qRT-PCR analysis
[15] = tested on: Staphylococcus aureus; experiment: Reduction in Staphylococcus aureus USA300 sarA gene expression at 10 uM after 6 hrs by qRT-PCR analysis; assay type: functional; how it was run: as §4
[16] = tested on: Staphylococcus aureus subsp. aureus USA300; experiment: Inhibition of Staphylococcus aureus USA300 SaeRS assessed as reduction in gamma-hemolysin gene expression at 10 uM after 6 hrs by qRT-PCR analysis
[17] = tested on: Staphylococcus aureus subsp. aureus USA300; experiment: Inhibition of Staphylococcus aureus USA300 SaeRS assessed as reduction in aureolysin gene expression at 8 uM after 6 hrs by qRT-PCR analysis
[18] = tested on: Staphylococcus aureus; experiment: Antivirulence activity in Staphylococcus aureus USA300-infected Galleria mellonella larvae model assessed as larvae survival at 4.1 mg/kg injected at 2 hrs post infection at every 12 hr interval for 72 hrs (reference value: 20%); assay type: functional; how it was run: as §3
[19] = tested on: Staphylococcus aureus; experiment: Growth inhibition of Staphylococcus aureus USA300 at 64 uM after 20 hrs; assay type: organism-based; how it was run: as §1
[20] = molecular target: T1, Histidine protein kinase SaeS (Staphylococcus aureus (strain NCTC 8325)); experiment: Inhibition of phosphotransfer reaction from recombinant Staphylococcus aureus phosphorylated His6-tagged SaeS kinase domain to Staphylococcus aureus SaeR expressed in Escherichia coli BL21(DE3) at 0.2 mM after 60 mins by coomassie-brilliant blue staining based SDS PAGE/autoradiographic analysis
[21] = tested on: Staphylococcus aureus subsp. aureus USA300; experiment: Inhibition of Staphylococcus aureus USA300 SaeRS assessed as reduction in staphylokinase gene expression at 8 uM after 6 hrs by qRT-PCR analysis; how it was run: as §4
[22] = tested on: Staphylococcus aureus subsp. aureus USA300; experiment: Inhibition of Staphylococcus aureus USA300 SaeRS assessed as reduction in alpha-hemolysin gene expression at 8 uM after 6 hrs by qRT-PCR analysis
[23] = tested on: Staphylococcus aureus subsp. aureus USA300; experiment: Inhibition of Staphylococcus aureus USA300 SaeRS assessed as reduction in gamma-hemolysin gene expression at 8 uM after 6 hrs by qRT-PCR analysis
[24] = tested on: Staphylococcus aureus; experiment: Reduction in Staphylococcus aureus USA300 sarA gene expression at 8 uM after 6 hrs by qRT-PCR analysis; assay type: functional; how it was run: as §4
[25] = tested on: Staphylococcus aureus; experiment: Growth inhibition of Staphylococcus aureus USA300 at 16 uM after 20 hrs; assay type: organism-based; how it was run: as §1

C=CCc1c(O)ccc(C(=O)/C=C/c2ccc(O)cc2)c1O
inhibition [1]: inactive

C=CCc1c(O)ccc(C(C)=O)c1O
inhibition [1]: inactive

O=C(/C=C/c1ccc(O)cc1)c1ccc(O)cc1O
inhibition [1]: inactive

CC(C)=CCC/C(C)=C/Cc1c(O)ccc(C(=O)/C=C/c2ccc(O)cc2)c1O
inhibition [1]: inactive

COc1ccc(C(=O)/C=C/c2ccc(O)cc2)c(O)c1C/C=C(\C)CCC=C(C)C
inhibition [1]: inactive

C=C(C)C(O)CC/C(C)=C/Cc1c(O)ccc(C(=O)CC(O)c2ccc(O)cc2)c1O (centres undefined)
inhibition [2]: inactive | growth inhibition (GI) [3]: Non-Toxic | Activity [4]: Active | survival at 4.3 mg/kg [5]: 100% | inhibition [6]: Active | Activity [7]: Active | Activity [8]: Dose-dependent effect | Activity [9]: Dose-dependent effect | Activity [10]: Non-Toxic | Activity [11]: Non-Toxic | inhibition [12]: Active | Activity [13]: Active | inhibition [14]: Active | Activity [15]: inactive | inhibition [16]: Active

C=C(C)C(O)CC/C(C)=C/Cc1c(O)ccc(C(=O)/C=C/c2ccc(O)cc2)c1O (centres undefined) [XANTHOANGELOL B]
inhibition [17]: Active | survival at 4.1 mg/kg [18]: 100% | growth inhibition (GI) [19]: Toxic | Activity [8]: Dose-dependent effect | Activity [9]: Dose-dependent effect | Activity [10]: Non-Toxic | Activity [11]: Non-Toxic | inhibition [20]: inactive | inhibition [21]: Active | inhibition [22]: Active | inhibition [23]: Active | Activity [24]: inactive | growth inhibition (GI) [25]: Toxic

C=C(C)CCC=C(C)C
inhibition [1]: inactive
